From ChEMBL document CHEMBL3297651, “Plumbagin downregulates Wnt signaling independent of p53 in human colorectal cancer cells” (J Nat Prod, 2014)
Activity calls are given as the source filed them. The calls are words filed in the database; no cut-off is given here.

Columns and labels:
SW480 [1] = test: Cytotoxicity against human SW480 cells assessed as cell viability after 48 hrs by MTT assay; assay type: functional, cell-based
How it was run: (§1)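 Cells seeded at 5000/well in 96-well plates, adhered overnight, then exposed to compound for 24 or 48 h (0−20 μM for SW480/SW620; 0−30 μM for HCT116 p53+/+ and p53−/−). MTT (5 mg/mL) added for 3.5 h, formazan dissolved in DMSO, OD read at 570 nm with 655 nm reference. Means ± SE from three independent experiments; IC50 derived from viability curves.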

SW-620 [2] = test: Inhibition of proto-oncogene protein Wnt/beta-catenin in human SW620 cells assessed as downregulation of vimentin protein expression at 6 uM after 24 hrs by Western blot analysis relative to control; assay type: cell-based
How it was run: (§2)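 10^6 cells/well in six-well plates treated 24 h with compound (6 μM SW620; 10 μM HCT116 lines) or DMSO control. Lysed 1 h on ice in Tris/NaCl/Triton/deoxycholate buffer with phosphatase and protease inhibitors; 50−75 μg protein on 8−10% SDS-PAGE, PVDF, primary antibodies 1:1000 overnight 4 °C, HRP secondaries 1:10 000, chemiluminescence; β-actin loading control; three independent experiments.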

HCT-116 [3] = test: Upregulation of HBP1 protein expression in human HCT116 cells expressing p53 at 10 uM after 24 hrs by Western blot analysis; assay type: functional, cell-based; how it was run: as §2
SW480 [4] = test: Inhibition of proto-oncogene protein Wnt in human SW480 cells assessed as downregulation of beta-catenin protein expression at 6 to 10 uM after 24 hrs by Western blot analysis; assay type: cell-based
SW480 [5] = test: Inhibition of proto-oncogene protein Wnt in human SW480 cells assessed as downregulation of Bcl9l protein expression at 6 to 10 uM after 24 hrs by Western blot analysis; assay type: cell-based
HCT-116 [6] = test: Inhibition of proto-oncogene protein Wnt/beta-catenin in p53-deficient human HCT116 cells assessed as downregulation of TCF/LEF promoter transcriptional activity at 5 to 10 uM after 24 hrs by TOPFlash/FOPFlash luciferase reporter gene assay; assay type: cell-based
How it was run: (§3)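 3 × 10^4 cells/well transfected with TOPFlash or FOPFlash plus Renilla plasmids (200 ng) by lipofectin in serum- and antibiotic-free DMEM. After 6 h, compound added in complete DMEM for 24 h (SW620 1−3 μM; HCT116 lines 5 and 10 μM), DMSO control. Dual luciferase read by photon counting, firefly normalized to Renilla; means ± SE, three independent experiments, Student t-test.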

SW-620 [7] = test: Inhibition of proto-oncogene protein Wnt/beta-catenin in human SW620 cells assessed as downregulation of cyclin D1 protein expression at 6 uM after 24 hrs by Western blot analysis relative to control; assay type: cell-based; how it was run: as §2
SW-620 [8] = test: Cytotoxicity against human SW620 cells assessed as cell viability after 48 hrs by MTT assay; assay type: functional, cell-based; how it was run: as §1
SW-620 [9] = test: Inhibition of proto-oncogene protein Wnt/beta-catenin in human SW620 cells assessed as downregulation of c-Myc protein expression at 6 uM after 24 hrs by Western blot analysis relative to control; assay type: cell-based; how it was run: as §2
SW480 [10] = test: Inhibition of proto-oncogene protein Wnt/beta-catenin in human SW480 cells assessed as downregulation of mutant TCF/LEF promoter transcriptional activity at 1 to 3 uM after 24 hrs by FOPFlash luciferase reporter gene assay; assay type: cell-based
SW480 [11] = test: Inhibition of proto-oncogene protein Wnt in human SW480 cells assessed as downregulation of TCF7L2 protein expression at 6 to 10 uM after 24 hrs by Western blot analysis; assay type: cell-based
SW-620 [12] = test: Inhibition of proto-oncogene protein Wnt in human SW620 cells assessed as downregulation of beta-catenin protein expression at 6 uM after 24 hrs by Western blot analysis; assay type: cell-based; how it was run: as §2
SW-620 [13] = test: Inhibition of proto-oncogene protein Wnt in human SW620 cells assessed as downregulation of Bcl9l protein expression at 6 uM after 24 hrs by Western blot analysis; assay type: cell-based; how it was run: as §2
HCT-116 [14] = test: Inhibition of proto-oncogene protein Wnt/beta-catenin in human HCT116 cells expressing p53 assessed as downregulation of TCF/LEF promoter transcriptional activity at 5 to 10 uM after 24 hrs by TOPFlash/FOPFlash luciferase reporter gene assay; assay type: cell-based; how it was run: as §3
SW480 [15] = test: Inhibition of proto-oncogene protein Wnt in human SW480 cells assessed as downregulation of p300 protein expression at 6 to 10 uM after 24 hrs by Western blot analysis; assay type: cell-based
SW-620 [16] = test: Upregulation of HBP1 protein expression in human SW620 cells at 6 uM after 24 hrs by Western blot analysis relative to control; assay type: functional; how it was run: as §2
SW-620 [17] = test: Inhibition of proto-oncogene protein Wnt/beta-catenin in human SW620 cells assessed as downregulation of TCF/LEF promoter transcriptional activity after 24 hrs by TOPFlash luciferase reporter gene assay; assay type: cell-based; how it was run: as §3
SW-620 [18] = test: Cytotoxicity against human SW620 cells assessed as cell viability after 24 hrs by MTT assay; assay type: functional, cell-based; how it was run: as §1
SW480 [19] = test: Cytotoxicity against human SW480 cells assessed as cell viability after 24 hrs by MTT assay; assay type: functional, cell-based; how it was run: as §1
SW-620 [20] = test: Inhibition of proto-oncogene protein Wnt/beta-catenin in human SW620 cells assessed as downregulation of mutant TCF/LEF promoter transcriptional activity at 1 to 3 uM after 24 hrs by FOPFlash luciferase reporter gene assay; assay type: cell-based; how it was run: as §3
HCT-116 [21] = test: Inhibition of proto-oncogene protein Wnt in human HCT116 cells expressing p53 assessed as downregulation of beta-catenin protein expression at 10 uM after 24 hrs by Western blot analysis relative to control; assay type: cell-based; how it was run: as §2
HCT-116 [22] = test: Upregulation of HBP1 protein expression in p53-deficient human HCT116 cells at 10 uM after 24 hrs by Western blot analysis; assay type: functional, cell-based; how it was run: as §2
SW-620 [23] = test: Inhibition of proto-oncogene protein Wnt in human SW620 cells assessed as downregulation of TCF7L2 protein expression at 6 uM after 24 hrs by Western blot analysis; assay type: cell-based; how it was run: as §2
HCT-116 [24] = test: Inhibition of proto-oncogene protein Wnt in p53-deficient human HCT116 cells assessed as downregulation of beta-catenin protein expression at 10 uM after 24 hrs by Western blot analysis relative to control; assay type: cell-based; how it was run: as §2
SW-620 [25] = test: Inhibition of proto-oncogene protein Wnt in human SW620 cells assessed as downregulation of p300 protein expression at 6 uM after 24 hrs by Western blot analysis; assay type: cell-based; how it was run: as §2
HCT-116 [26] = test: Cytotoxicity against p53-deficient human HCT116 cells assessed as cell viability after 24 hrs by MTT assay; assay type: functional, cell-based; conditions: HCT-116, 24 h; how it was run: as §1
HCT-116 [27] = test: Cytotoxicity against human HCT116 cells expressing p53 assessed as cell viability after 24 hrs by MTT assay; assay type: functional, cell-based; conditions: HCT-116, 24 h; how it was run: as §1
SW480 [28] = test: Inhibition of proto-oncogene protein Wnt/beta-catenin in human SW480 cells assessed as downregulation of TCF/LEF promoter transcriptional activity after 24 hrs by TOPFlash luciferase reporter gene assay; assay type: cell-based

SMILES: CC1=CC(=O)c2c(O)cccc2C1=O [PLUMBAGIN]
- Activity (SW480 [1]): Dose-dependent effect
- IC50 (SW480 [1]; SW480, 48 h): 7.3 µM
- inhibition (SW-620 [2]): 50%
- Activity (HCT-116 [3]): Active
- inhibition (SW480 [4]): Active
- inhibition (SW480 [5]): Active
- inhibition (HCT-116 [6]): Active
- inhibition (SW-620 [7]): 50%
- Activity (SW-620 [8]): Dose-dependent effect
- IC50 (SW-620 [8]; SW-620, 48 h): 7.4 µM
- inhibition (SW-620 [9]): 50%
- inhibition (SW480 [10]): inactive
- inhibition (SW480 [11]): Active
- inhibition (SW-620 [12]): Active
- inhibition (SW-620 [13]): Active
- inhibition (HCT-116 [14]): Active
- inhibition (SW480 [15]): Active
- fold change (FC) (SW-620 [16]): 1.68
- inhibition (SW-620 [17]): Dose-dependent effect
- Activity (SW-620 [18]): Dose-dependent effect
- IC50 (SW-620 [18]; SW-620, 24 h): 7.7 µM
- Activity (SW480 [19]): Dose-dependent effect
- IC50 (SW480 [19]; SW480, 24 h): 12 µM
- inhibition (SW-620 [20]): inactive
- inhibition (HCT-116 [21]): 33%
- Activity (HCT-116 [22]): Active
- inhibition (SW-620 [23]): Active
- inhibition (HCT-116 [24]): 20%
- inhibition (SW-620 [25]): Active
- IC50 (HCT-116 [26]): 20 µM
- IC50 (HCT-116 [27]): 20 µM
- inhibition (SW480 [28]): Dose-dependent effect
